According to ChEMBL document CHEMBL3864175, “Sulfonamides as Selective NaV1.7 Inhibitors: Optimizing Potency and Pharmacokinetics to Enable in Vivo Target Engagement” (ACS Med Chem Lett, 2016):

Key:
[1] = target: Sodium channel protein type 5 subunit alpha (Homo sapiens, UniProt Q14524); test: Inhibition of human Nav1.5 expressed in HEK293 cells assessed as inhibition of sodium current at holding potential of -125 mV measured for 3 to 5 mins by whole cell voltage clamp method; type: cell-based
[2] = Apparent permeability in MDCK cells; type: ADME, cell-based, Canis lupus familiaris; details: dog
Summary of the method: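 Apparent permeability measured in parental MDCK cells.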

[3] = Fraction unbound in rat plasma at 5 uM measured after 45 mins by LC-MS/MS analysis; type: ADME, cell-free
[4] = Clearance in rat at 0.5 mg/kg, iv by LC-MS/MS analysis; type: ADME, organism-based; details: in vivo
Summary of the method: (§1)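 Male rats, n = 2 per group, dosed intravenously at 0.5 mg/kg as a solution in 100% DMSO. Unbound clearance is derived from total clearance.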

[5] = Unbound clearance in rat at 0.5 mg/kg, iv by LC-MS/MS analysis; type: ADME, organism-based; details: in vivo; summary of the method: as §1
[6] = target: Sodium channel protein type 9 subunit alpha (Homo sapiens, UniProt Q15858); test: Inhibition of human Nav1.7 expressed in HEK293 cells assessed as inhibition of sodium current at holding potential of -125 mV measured for 3 to 5 mins by whole cell voltage clamp method; type: cell-based
[7] = Intrinsic clearance in human liver microsomes at 1 uM measured after 40 mins in presence of NADPH by LC-MS/MS analysis; type: ADME; details: read-out: CLH
Summary of the method: (§2)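 Clearance measured in rat or human liver microsomes. Test compound at 1 μM, microsomal protein at 250 μg/mL.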

[8] = Intrinsic clearance in rat liver microsomes at 1 uM measured after 40 mins in presence of NADPH by LC-MS/MS analysis; type: ADME; details: read-out: CLH; summary of the method: as §2
[9] = Dissociation constant, pKa of the compound at pH 1.7 to 11.2 by capillary electrophoresis method; type: physicochemical
Summary of the method: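 pKa values calculated from capillary electrophoresis data collected over pH 1.7 to 11.2.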

[10] = Apparent permeability in MDCK cells assessed as drug recovery; type: ADME, cell-based, Canis lupus familiaris; details: dog, read-out: Drug recovery
[11] = Stability in bile duct cannulated Sprague-Dawley rat assessed as parent compound level in bile at 6.67 mg/kg, iv administered through catheter measured after 2 and 4 hrs post dose by LC-MS/MS analysis; type: ADME, organism-based; details: in vivo
[12] = Drug metabolism in bile duct cannulated Sprague-Dawley rat urine assessed as metabolite formation at 6.67 mg/kg, iv administered through catheter measured after 2 and 4 hrs post dose by LC-MS/MS analysis; type: ADME, organism-based; details: in vivo
[13] = Selectivity index, ratio of IC50 for human Nav1.5 expressed in HEK293 cells to IC50 for human Nav 1.7 expressed in HEK293 cells

Sodium channel protein type 9 subunit alpha, sequence (Q15858 whole entry): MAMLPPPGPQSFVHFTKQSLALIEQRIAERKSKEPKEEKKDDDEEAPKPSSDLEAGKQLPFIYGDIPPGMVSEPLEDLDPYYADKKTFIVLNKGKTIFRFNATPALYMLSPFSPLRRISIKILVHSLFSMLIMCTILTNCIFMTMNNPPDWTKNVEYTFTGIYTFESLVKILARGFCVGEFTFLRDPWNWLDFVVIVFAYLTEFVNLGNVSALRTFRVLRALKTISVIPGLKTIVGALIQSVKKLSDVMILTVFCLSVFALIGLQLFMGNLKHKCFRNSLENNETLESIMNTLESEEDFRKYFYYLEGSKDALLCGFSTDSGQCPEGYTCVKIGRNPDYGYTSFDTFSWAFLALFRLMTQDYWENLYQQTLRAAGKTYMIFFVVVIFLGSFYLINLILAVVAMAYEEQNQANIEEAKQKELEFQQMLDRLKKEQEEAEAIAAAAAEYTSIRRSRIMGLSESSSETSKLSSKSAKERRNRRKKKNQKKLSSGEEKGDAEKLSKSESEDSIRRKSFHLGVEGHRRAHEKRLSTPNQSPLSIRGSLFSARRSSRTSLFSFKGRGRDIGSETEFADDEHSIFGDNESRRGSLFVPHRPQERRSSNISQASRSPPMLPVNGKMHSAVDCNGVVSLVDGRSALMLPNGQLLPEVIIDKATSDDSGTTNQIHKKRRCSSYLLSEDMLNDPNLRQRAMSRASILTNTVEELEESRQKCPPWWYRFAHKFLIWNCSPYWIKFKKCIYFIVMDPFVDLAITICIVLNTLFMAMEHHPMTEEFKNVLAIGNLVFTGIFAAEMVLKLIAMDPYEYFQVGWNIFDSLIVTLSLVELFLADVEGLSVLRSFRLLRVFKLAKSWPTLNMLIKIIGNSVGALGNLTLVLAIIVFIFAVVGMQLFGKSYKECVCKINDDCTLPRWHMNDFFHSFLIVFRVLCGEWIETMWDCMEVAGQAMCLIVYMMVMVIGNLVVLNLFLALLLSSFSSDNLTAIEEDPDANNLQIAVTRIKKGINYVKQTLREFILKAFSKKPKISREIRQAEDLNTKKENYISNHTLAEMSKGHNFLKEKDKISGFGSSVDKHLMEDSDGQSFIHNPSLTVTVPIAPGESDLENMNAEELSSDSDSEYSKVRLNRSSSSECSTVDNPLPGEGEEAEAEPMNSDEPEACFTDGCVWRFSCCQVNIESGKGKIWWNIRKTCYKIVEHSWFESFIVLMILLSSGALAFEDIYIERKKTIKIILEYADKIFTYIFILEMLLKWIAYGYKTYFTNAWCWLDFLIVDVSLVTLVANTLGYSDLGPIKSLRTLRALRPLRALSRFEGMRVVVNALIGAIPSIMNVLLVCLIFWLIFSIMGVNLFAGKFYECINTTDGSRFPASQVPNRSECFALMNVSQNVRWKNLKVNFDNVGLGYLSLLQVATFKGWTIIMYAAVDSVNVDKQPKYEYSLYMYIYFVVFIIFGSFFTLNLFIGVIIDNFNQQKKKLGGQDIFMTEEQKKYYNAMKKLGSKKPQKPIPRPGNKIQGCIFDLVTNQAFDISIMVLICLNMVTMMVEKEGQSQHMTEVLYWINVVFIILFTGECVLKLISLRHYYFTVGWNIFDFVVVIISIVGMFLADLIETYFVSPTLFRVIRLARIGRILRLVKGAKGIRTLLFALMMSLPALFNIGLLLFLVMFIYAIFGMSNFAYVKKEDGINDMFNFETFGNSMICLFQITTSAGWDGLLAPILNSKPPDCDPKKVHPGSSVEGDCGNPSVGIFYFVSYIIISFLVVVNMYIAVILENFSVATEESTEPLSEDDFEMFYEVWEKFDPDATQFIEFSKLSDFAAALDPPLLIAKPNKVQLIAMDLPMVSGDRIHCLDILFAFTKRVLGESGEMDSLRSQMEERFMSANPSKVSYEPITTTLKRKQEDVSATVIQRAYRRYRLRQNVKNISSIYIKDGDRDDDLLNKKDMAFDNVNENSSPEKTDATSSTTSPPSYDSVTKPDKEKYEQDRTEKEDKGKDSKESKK
Sodium channel protein type 5 subunit alpha, sequence (Q14524 whole entry): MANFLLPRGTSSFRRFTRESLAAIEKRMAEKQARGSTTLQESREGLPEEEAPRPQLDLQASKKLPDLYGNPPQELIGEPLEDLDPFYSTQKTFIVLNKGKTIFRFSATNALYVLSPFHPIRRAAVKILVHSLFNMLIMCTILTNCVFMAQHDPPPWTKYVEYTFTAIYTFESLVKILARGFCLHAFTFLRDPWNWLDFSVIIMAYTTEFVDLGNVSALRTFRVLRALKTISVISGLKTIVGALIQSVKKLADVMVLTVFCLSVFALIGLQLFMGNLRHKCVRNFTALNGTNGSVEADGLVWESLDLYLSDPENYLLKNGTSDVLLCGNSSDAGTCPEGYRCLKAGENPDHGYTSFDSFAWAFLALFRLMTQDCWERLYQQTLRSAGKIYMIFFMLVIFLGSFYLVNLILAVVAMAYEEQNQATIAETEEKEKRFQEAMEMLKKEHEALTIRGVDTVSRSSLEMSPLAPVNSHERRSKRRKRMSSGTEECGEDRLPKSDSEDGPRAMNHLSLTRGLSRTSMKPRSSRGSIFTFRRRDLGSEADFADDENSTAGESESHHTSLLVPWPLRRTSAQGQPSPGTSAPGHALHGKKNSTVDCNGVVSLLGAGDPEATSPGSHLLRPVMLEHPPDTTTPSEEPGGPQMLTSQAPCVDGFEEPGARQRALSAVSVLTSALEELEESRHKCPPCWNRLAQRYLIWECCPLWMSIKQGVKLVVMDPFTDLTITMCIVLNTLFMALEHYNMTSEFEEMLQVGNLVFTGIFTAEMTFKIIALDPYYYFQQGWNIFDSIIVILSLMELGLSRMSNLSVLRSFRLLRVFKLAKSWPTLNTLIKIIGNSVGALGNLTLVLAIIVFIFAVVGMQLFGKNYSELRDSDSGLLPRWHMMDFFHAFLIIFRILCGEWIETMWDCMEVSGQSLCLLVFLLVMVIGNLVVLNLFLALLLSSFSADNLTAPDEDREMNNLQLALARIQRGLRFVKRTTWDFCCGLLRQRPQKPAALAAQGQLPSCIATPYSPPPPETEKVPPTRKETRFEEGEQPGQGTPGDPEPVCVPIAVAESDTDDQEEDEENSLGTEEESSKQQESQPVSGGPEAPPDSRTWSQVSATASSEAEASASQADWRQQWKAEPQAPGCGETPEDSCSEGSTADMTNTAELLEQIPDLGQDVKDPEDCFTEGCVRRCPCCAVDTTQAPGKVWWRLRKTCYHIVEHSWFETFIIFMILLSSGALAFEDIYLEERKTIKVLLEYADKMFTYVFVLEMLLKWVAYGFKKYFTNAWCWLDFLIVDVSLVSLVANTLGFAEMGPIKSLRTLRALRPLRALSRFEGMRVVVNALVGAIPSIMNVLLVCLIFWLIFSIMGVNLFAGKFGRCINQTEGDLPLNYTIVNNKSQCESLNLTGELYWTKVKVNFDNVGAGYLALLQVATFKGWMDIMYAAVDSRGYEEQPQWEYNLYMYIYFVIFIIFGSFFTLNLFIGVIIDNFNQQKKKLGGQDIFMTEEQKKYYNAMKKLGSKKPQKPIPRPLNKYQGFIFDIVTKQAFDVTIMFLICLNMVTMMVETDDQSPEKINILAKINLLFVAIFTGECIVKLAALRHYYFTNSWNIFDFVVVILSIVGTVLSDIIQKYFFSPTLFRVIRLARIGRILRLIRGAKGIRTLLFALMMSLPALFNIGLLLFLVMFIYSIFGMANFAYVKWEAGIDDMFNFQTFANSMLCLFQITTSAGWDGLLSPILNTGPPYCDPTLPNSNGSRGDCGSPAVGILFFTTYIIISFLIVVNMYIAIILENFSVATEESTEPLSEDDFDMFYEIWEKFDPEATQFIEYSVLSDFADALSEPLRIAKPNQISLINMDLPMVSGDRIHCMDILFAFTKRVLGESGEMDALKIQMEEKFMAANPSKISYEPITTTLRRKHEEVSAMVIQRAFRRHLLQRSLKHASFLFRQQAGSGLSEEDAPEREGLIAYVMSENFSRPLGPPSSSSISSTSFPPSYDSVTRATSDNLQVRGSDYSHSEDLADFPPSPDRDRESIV

Compound `COc1cc(C(F)(F)F)ccc1-c1nccc2cc(S(=O)(=O)Nc3nccs3)ccc12` has an IC50 [1] of over 30000 nM, a Papp [2] of 34 ×10⁻⁶ cm/s and a fraction unbound at 0.75 h, 5 µM [3] of 0.012. For the same compound, the clearance [4] was 3 mL/min/kg and the CL free [5] was 250 mL/min/kg.
With `COc1cc(C(F)(F)F)ccc1-c1cccc2cc(S(=O)(=O)Nc3cscn3)ccc12` the IC50 [6] was 1400 nM, the IC50 [1] was 21000 nM and the microsomal CLint at 1 µM [7] was under 14 µL/min/mg. The microsomal CLint at 1 µM [8] was under 14 µL/min/mg, the Papp [2] was 27 ×10⁻⁶ cm/s and the pKa [9] was 7.2.
Compound `O=S(=O)(Nc1ncns1)c1ccc2c(-c3ccc(C(F)(F)F)cc3O)cccc2c1` has a microsomal CLint at 1 µM [7] of 25 µL/min/mg, a microsomal CLint at 1 µM [8] of 18 µL/min/mg and a Papp [2] of under 2 ×10⁻⁶ cm/s. The fraction unbound at 0.75 h, 5 µM [3] was 0.001 and the pKa [9] was 3.6.
In the case of `O=S(=O)(Nc1ncns1)c1ccc2c(-c3ccc(C(F)(F)F)cc3Br)cccc2c1`, the IC50 [6] is reported as 160 nM, the IC50 [1] is reported as 21000 nM and the microsomal CLint at 1 µM [7] is reported as under 14 µL/min/mg. The microsomal CLint at 1 µM [8] was under 14 µL/min/mg, the Papp [2] was over 5 ×10⁻⁶ cm/s and the fraction unbound at 0.75 h, 5 µM [3] was 0.003. For the same compound, the clearance [4] was 4 mL/min/kg, the CL free [5] was 1330 mL/min/kg and the pKa [9] was 3.6. For the same compound, the recovery [10] was under 50%.
With `COc1cc(C(F)(F)F)ccc1-c1cccc2cc(S(=O)(=O)Nc3nccs3)ccc12` the IC50 [6] was 590 nM, the IC50 [1] was 21000 nM and the microsomal CLint at 1 µM [7] was 25 µL/min/mg. For the same compound, the microsomal CLint at 1 µM [8] was 52 µL/min/mg, the Papp [2] was 12 ×10⁻⁶ cm/s and the fraction unbound at 0.75 h, 5 µM [3] was 0.001. For the same compound, the clearance [4] was 0.817 mL/min/kg, the CL free [5] was 817 mL/min/kg and the pKa [9] was 6.7.
For `COc1cc(C(F)(F)F)ccc1-c1cccc2cc(S(=O)(=O)Nc3ncns3)ccc12`, the IC50 [6] was 51 nM, the microsomal CLint at 1 µM [7] was 15 µL/min/mg and the microsomal CLint at 1 µM [8] was 18 µL/min/mg. The Papp [2] was 17 ×10⁻⁶ cm/s, the fraction unbound at 0.75 h, 5 µM [3] was 0.001 and the clearance [4] was 86.7 mL/min/kg. For the same compound, the pKa [9] was 3.7.
`COc1cc(C(F)(F)F)ccc1-c1cccc2cc(S(=O)(=O)Nc3ccncn3)ccc12` gave an IC50 [6] of 510 nM, an IC50 [1] of over 30000 nM and a microsomal CLint at 1 µM [7] of under 14 µL/min/mg. It also gave a microsomal CLint at 1 µM [8] of under 14 µL/min/mg, a Papp [2] of 27 ×10⁻⁶ cm/s and a fraction unbound at 0.75 h, 5 µM [3] of 0.003.
`COc1cc(C(F)(F)F)ccc1-c1cccc2cc(S(=O)(=O)Nc3cncs3)ccc12` showed an IC50 [6] of over 30000 nM, a microsomal CLint at 1 µM [7] of 46 µL/min/mg and a microsomal CLint at 1 µM [8] of 37 µL/min/mg. It also gave a Papp [2] of 28 ×10⁻⁶ cm/s.
Work on `COc1cc(C(F)(F)F)ccc1-c1cccc2cc(S(=O)(=O)Nc3ccccn3)ccc12` yielded an IC50 [6] of over 30000 nM, a microsomal CLint at 1 µM [7] of 16 µL/min/mg and a microsomal CLint at 1 µM [8] of 25 µL/min/mg. The Papp [2] was 9.5 ×10⁻⁶ cm/s.
Work on `Cc1cc(C(F)(F)F)ccc1-c1cccc2cc(S(=O)(=O)Nc3ncns3)ccc12` yielded an IC50 [6] of 48 nM, a microsomal CLint at 1 µM [7] of 15 µL/min/mg and a microsomal CLint at 1 µM [8] of under 14 µL/min/mg. It also gave a Papp [2] of over 5 ×10⁻⁶ cm/s, a fraction unbound at 0.75 h, 5 µM [3] of 0.001 and a pKa [9] of 3.6. It also gave a recovery [10] of under 50%.
Work on `COc1cc(C(F)(F)F)ccc1-c1nccc2cc(S(=O)(=O)Nc3nccs3)cnc12` yielded an IC50 [1] of over 30000 nM and a Papp [2] of 12 ×10⁻⁶ cm/s.
Work on `N#Cc1cc(S(=O)(=O)Nc2ncns2)ccc1Oc1ccc(C(F)(F)F)cc1-c1cn[nH]c1` yielded an IC50 [1] of over 30000 nM, a microsomal CLint at 1 µM [8] of 39 µL/min/mg and a Papp [2] of under 1 ×10⁻⁶ cm/s. The clearance [4] was 65 mL/min/kg.
For `Cn1nccc1-c1cc(Cl)ccc1-c1cn(C)c2cc(S(=O)(=O)Nc3ncns3)ccc12`, the Stability [11] was “Stable” and the Drug metabolism [12] was “Metabolite_Notdetected”.
`Cn1nccc1-c1cc(C(F)(F)F)ccc1-c1cccc2cc(S(=O)(=O)Nc3ncns3)ccc12` showed a microsomal CLint at 1 µM [8] of 21 µL/min/mg, a Papp [2] of under 2 ×10⁻⁶ cm/s and a clearance [4] of 158 mL/min/kg.
In the case of `COc1cc(C(F)(F)F)ccc1-c1n[nH]c(=O)c2cc(S(=O)(=O)Nc3nccs3)ccc12`, the Papp [2] is reported as 3.2 ×10⁻⁶ cm/s, the fraction unbound at 0.75 h, 5 µM [3] is reported as 0.013 and the clearance [4] is reported as 40 mL/min/kg. The CL free [5] was 2670 mL/min/kg.
With `COc1cc(C(F)(F)F)ccc1-c1cccc2cc(S(=O)(=O)Nc3ncccn3)ccc12` the IC50 [6] was 1500 nM, the IC50 [1] was over 30000 nM and the microsomal CLint at 1 µM [7] was 17 µL/min/mg. The microsomal CLint at 1 µM [8] was under 14 µL/min/mg and the Papp [2] was 36 ×10⁻⁶ cm/s.
`Cn1nccc1-c1cc(C(F)(F)F)ccc1-c1cn(C)c2cc(S(=O)(=O)Nc3ncns3)ccc12` showed an IC50 [6] of 120 nM, an IC50 [1] of over 30000 nM and a microsomal CLint at 1 µM [8] of 19 µL/min/mg. The Papp [2] was 1.3 ×10⁻⁶ cm/s, the clearance [4] was 68.3 mL/min/kg and the “Ratio IC50” value [13] was over 200.
Work on `COc1cc(C(F)(F)F)ccc1-c1cnnc2cc(S(=O)(=O)Nc3nccs3)ccc12` yielded a Papp [2] of 36 ×10⁻⁶ cm/s, a fraction unbound at 0.75 h, 5 µM [3] of 0.014 and a clearance [4] of 18.3 mL/min/kg. The CL free [5] was 1350 mL/min/kg.
In the case of `O=S(=O)(Nc1ncns1)c1ccc2c(-c3ccc(C(F)(F)F)cc3C3=CCNCC3)cccc2c1`, the IC50 [6] is reported as 37 nM, the IC50 [1] is reported as over 30000 nM and the microsomal CLint at 1 µM [7] is reported as under 14 µL/min/mg. For the same compound, the microsomal CLint at 1 µM [8] was under 14 µL/min/mg, the Papp [2] was 1.3 ×10⁻⁶ cm/s and the fraction unbound at 0.75 h, 5 µM [3] was 0.1. It also gave a clearance [4] of 90 mL/min/kg and a pKa [9] of 3.6.
